Measurements from different studies.
Target: STE20/SPS1-related proline-alanine-rich protein kinase (STK39, Homo sapiens, UniProt Q9UEW8)

The remaining binding of `CN(C)c1nccc(-c2cnn3ncccc23)n1` is reported as 28% (binding; 1 µM).
`CCN1CCN(Cc2ccc(C(=O)Nc3ccc(C)c(Oc4ccc5c(c4)CC(=O)N5)c3)cc2C(F)(F)F)CC1` has a remaining binding of 68% (binding; competition with immobilised ligand; 1 µM).
The remaining binding of `CN(CCCC(F)(F)F)c1nccc(-c2cnn3ncccc23)n1` is reported as 82% (binding; 1 µM).
`O=C(c1ccc(Nc2ncc(Cl)c(-c3ccc(Cl)s3)n2)cc1)N1CCC(N2CCCC2)CC1` gave a remaining binding of 48% (binding; competition with immobilised ligand; 1 µM).
`CN(C)c1ncc(F)c(-c2cnn3ncccc23)n1` gave a remaining binding of 74% (binding; 1 µM).
`O=C(NCc1ncc(C(F)(F)F)cc1Cl)c1ccc2c(c1)C1(CCS(=O)(=O)CC1)[C@H](C1CC1)N2S(=O)(=O)c1ccc(F)cc1` has a remaining binding of 84% (cell-free assay; competition with immobilised ligand; 1 µM).
`COc1cnc(Nc2cccc(S(N)(=O)=O)c2)nc1N1CCN(c2ccccc2)CC1` has a remaining binding of 75% (binding; competition with immobilised ligand; 1 µM).
With `O=C(NCCCN1CCOCC1)c1ccc(Nc2nccc(-c3cc4ccccc4s3)n2)cc1` the remaining binding was 73% (binding; competition with immobilised ligand; 1 µM).
`C[C@@H]1CCN(c2nccc(-c3cnn4ncccc34)n2)C1` gave a remaining binding of 59% (binding; 1 µM).
For `O=C(NCC1CCOCC1)c1n[nH]cc1NC(=O)c1c(F)cccc1F`, the remaining binding was 96% (binding; competition with immobilised ligand; 1 µM).
For `C[C@@H](c1ccc(-n2cnc3c(N)ncnc32)cc1)N1CCc2nn(C)c(Cc3ccccc3)c2C1=O`, the remaining binding was 84% (binding; competition with immobilised ligand; 0.1 µM).
The remaining binding of `CN(C)c1ncnc(-c2ccc3nc(Nc4cc(CN5CCN(C(=O)CC(F)(F)F)CC5)ccn4)[nH]c3c2)c1Cl` is reported as 69% (cell-free assay; competition with immobilised ligand; 1 µM).
`Cc1cnc(Nc2ccc(C(=O)N3CCC(N4CCCC4)CC3)cc2)nc1-c1cc2ccccc2s1` gave a remaining binding of 53% (binding; competition with immobilised ligand; 1 µM).
The remaining binding of `COc1cc(-c2cn(C3CCc4ccccc4N(CC(F)(F)F)C3=O)nn2)ccc1-n1ccc(C)n1` (stereo not drawn) is reported as 98% (cell-free assay; competition with immobilised ligand; 1 µM).
`Cc1cnn2ncc(-c3ccnc(N(C)C)n3)c2c1` has a remaining binding of 100% (binding; 1 µM).
The remaining binding of `Cn1nc(C(F)(F)F)cc1-c1cnc(N2CCc3cc(S(=O)(=O)Nc4c(F)cc(Cl)cc4F)cc(N4CCCC4=O)c32)nc1` is reported as 91% (cell-free assay; competition with immobilised ligand; 1 µM).
For `c1cncc(-c2cccc(Nc3nccc(NC4CCCCC4)n3)c2)c1`, the remaining binding was 97% (binding; competition with immobilised ligand; 10 µM).
`O=C1NC(c2ccccn2)Sc2ccccc21` (stereo not drawn) has a remaining binding of 89% (cell-free assay; competition with immobilised ligand; 1 µM).
With `COc1ccnn2ncc(-c3ccnc(N(C)C)n3)c12` the remaining binding was 49% (binding; 1 µM).
For `Cc1cc(NC(=O)c2cccc(S(F)(F)(F)(F)F)c2)cc(-n2ccn3nc(-c4cccnc4)cc23)c1`, the remaining binding was 100% (cell-free assay; competition with immobilised ligand; 1 µM).
For `COc1cnc(Nc2cccc(S(N)(=O)=O)c2)nc1N1CCN(c2ccccc2)C(=O)C1`, the remaining binding was 99% (binding; competition with immobilised ligand; 1 µM).
